pIC50: −log10 of the molar value. Converted amounts (≈) assume the structure as drawn.
Experiments:
[1] = tested on: Mycobacterium tuberculosis; assay: Antimicrobial activity against Mycobacterium tuberculosis H37Rv by microbroth dilution method; assay type: functional
[2] = Selectivity index, ratio of CC50 for african green monkey Vero cells to IC50 for methicillin-resistant Staphylococcus aureus NRS 70; assay type: functional
How it was run: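 Vero kidney epithelial cells were grown in DMEM/10% FBS, trypsinized, seeded at about 10% confluence and left overnight to adhere. They were then exposed to 2-fold serial compound dilutions in DMEM/FBS, and viability was read by MTT after overnight solubilization. SI = cytotoxic IC50 divided by MIC against MRSA.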

Klebsiella pneumoniae = assay: Antimicrobial activity against Klebsiella pneumoniae ATCC 33495 at >200 ug/ml by microbroth dilution method; assay type: functional
[3] = Solubility of the compound in DMEM/FBS medium; assay type: physicochemical
How it was run: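 Solubility limit estimated from 2-fold serial dilutions in DMEM with 5% FBS kept overnight at 37 °C; highest concentration with no visible precipitate taken.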

Staphylococcus aureus [4] = assay: Antimicrobial activity against methicillin-sensitive Staphylococcus aureus ATCC 29213 by microbroth dilution method; assay type: functional
Escherichia coli [5] = assay: Antimicrobial activity against Escherichia coli K-12 by microbroth dilution method; assay type: functional
Staphylococcus aureus [6] = assay: Antimicrobial activity against methicillin-resistant Staphylococcus aureus NRS 70 by microbroth dilution method; assay type: functional
Pseudomonas aeruginosa = assay: Antimicrobial activity against Pseudomonas aeruginosa PAO1 at >200 ug/ml by microbroth dilution method; assay type: functional
Escherichia coli [7] = assay: Antimicrobial activity against tolC-deficient Escherichia coli by microbroth dilution method; assay type: functional
Vero = assay: Cytotoxicity against african green monkey Vero cells assessed as reduction in cell viability by MTT assay; assay type: cell-based; details: Chlorocebus sabaeus
How it was run: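 Vero kidney epithelial cells (ATCC CCL-81) in DMEM/10% FBS, trypsinized, seeded near 10% confluence, left overnight to adhere; medium swapped for DMEM/FBS with 2-fold serial compound dilutions.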

Enterococcus faecalis = assay: Antimicrobial activity against Enterococcus faecalis ATCC 33186 by microbroth dilution method; assay type: functional
[8] = Inhibition of Escherichia coli topoisomerase 4 assessed as inhibition of decatenation of catenated kinetoplast DNA after 30 mins by electrophoretic analysis

| Structure (SMILES) | MIC [1] | Selectivity Index [2] | MIC (Klebsiella pneumoniae) | solubility [3] | MIC (Staphylococcus aureus [4]) | MIC (Escherichia coli [5]) | MIC (Staphylococcus aureus [6]) | MIC (Pseudomonas aeruginosa) | MIC (Escherichia coli [7]) | IC50 (Vero) | MIC (Enterococcus faecalis) | pIC50 [8] |
| --- | --- | --- | --- | --- | --- | --- | --- | --- | --- | --- | --- | --- |
| CC(C)=CCCC(C)CC1CC(=O)c2ccc(O)cc2O1 (centres undefined) | 200 µg/mL (≈ 694 µM) | 9.2 | > 200 µg/mL | > 200 µg/mL | 6.25 µg/mL (≈ 21.7 µM) | > 200 µg/mL | 3.13 µg/mL (≈ 10.9 µM) | > 200 µg/mL | 1.56 µg/mL (≈ 5.41 µM) | 28.8 µg/mL (≈ 99.9 µM) | 12.5 µg/mL (≈ 43.3 µM) |  |
| O=C1CC(C2CCCCC2)Oc2cc(O)cc(O)c21 (centres undefined) | 100 µg/mL (≈ 381 µM) |  | > 200 µg/mL |  | 25 µg/mL (≈ 95.3 µM) | > 200 µg/mL | 25 µg/mL (≈ 95.3 µM) | > 200 µg/mL | 6.25 µg/mL (≈ 23.8 µM) |  | 25 µg/mL (≈ 95.3 µM) |  |
| C=CCOc1cccc(/C=C/C(=O)c2ccc(O)cc2O)c1 | 50 µg/mL (≈ 169 µM) |  | > 200 µg/mL |  | 6.25 µg/mL (≈ 21.1 µM) | > 200 µg/mL | 12.5 µg/mL (≈ 42.2 µM) | > 200 µg/mL | 3.13 µg/mL (≈ 10.6 µM) |  | > 200 µg/mL |  |
| O=C1CC2(CCCCCC2)Oc2cc(O)ccc21 | 100 µg/mL (≈ 406 µM) |  | > 200 µg/mL |  | 50 µg/mL (≈ 203 µM) | > 200 µg/mL | 50 µg/mL (≈ 203 µM) | > 200 µg/mL | 12.5 µg/mL (≈ 50.7 µM) |  | 200 µg/mL (≈ 812 µM) |  |
| C=CCOc1ccc(/C=C/C(=O)c2ccc(O)cc2O)cc1 | 50 µg/mL (≈ 169 µM) |  | > 200 µg/mL |  | 25 µg/mL (≈ 84.4 µM) | > 200 µg/mL | > 200 µg/mL | > 200 µg/mL | > 200 µg/mL |  | 100 µg/mL (≈ 337 µM) |  |
| C=CCOc1ccccc1C1CC(=O)c2c(O)cc(O)cc2O1 (centres undefined) | > 200 µg/mL |  | > 200 µg/mL |  | 25 µg/mL (≈ 80 µM) | > 200 µg/mL | 12.5 µg/mL (≈ 40 µM) | > 200 µg/mL | 6.25 µg/mL (≈ 20 µM) |  | 50 µg/mL (≈ 160 µM) |  |
| CCn1cc(C(=O)O)c(=O)c2ccc(C)nc21 [NALIDIXIC ACID] |  |  |  |  |  |  |  |  |  |  |  | 3.09 |
| CCCCCCC1CC(O)c2ccc(O)cc2O1 (centres undefined) | 50 µg/mL (≈ 200 µM) |  | > 200 µg/mL |  | > 200 µg/mL | > 200 µg/mL | 200 µg/mL (≈ 799 µM) | > 200 µg/mL | 3.13 µg/mL (≈ 12.5 µM) |  | 50 µg/mL (≈ 200 µM) |  |
| CCCC1CC(=O)c2ccc(O)cc2O1 (centres undefined) | 200 µg/mL (≈ 970 µM) |  | > 200 µg/mL |  | 200 µg/mL (≈ 970 µM) | > 200 µg/mL | > 200 µg/mL | > 200 µg/mL | 50 µg/mL (≈ 242 µM) |  | > 200 µg/mL |  |
| CCCCCCCCCC1C/C(=N\O)c2c(O)cc(O)cc2O1 (centres undefined) | 100 µg/mL (≈ 311 µM) | 0.8 | > 200 µg/mL | 37.5 µg/mL (≈ 117 µM) | 12.5 µg/mL (≈ 38.9 µM) | > 200 µg/mL | 12.5 µg/mL (≈ 38.9 µM) | > 200 µg/mL | > 200 µg/mL | 10.1 µg/mL (≈ 31.4 µM) | 6.25 µg/mL (≈ 19.4 µM) |  |
| CCCC1CC(=O)c2c(OCOC)cc(OCOC)cc2O1 (centres undefined) | 100 µg/mL (≈ 322 µM) |  | > 200 µg/mL |  | > 200 µg/mL | > 200 µg/mL | > 200 µg/mL | > 200 µg/mL | 100 µg/mL (≈ 322 µM) |  | > 200 µg/mL |  |
| COCOc1ccc(C(=O)/C=C/C2=CCC3CC2C3(C)C)c(O)c1 (centres undefined) | 100 µg/mL (≈ 304 µM) |  | > 200 µg/mL |  | > 200 µg/mL | > 200 µg/mL | > 200 µg/mL | > 200 µg/mL | 25 µg/mL (≈ 76.1 µM) |  | > 200 µg/mL |  |
| CCCC1CC(O)c2ccc(O)cc2O1 (centres undefined) | 12.5 µg/mL (≈ 60 µM) |  | > 200 µg/mL |  | 50 µg/mL (≈ 240 µM) | > 200 µg/mL | 50 µg/mL (≈ 240 µM) | > 200 µg/mL | 50 µg/mL (≈ 240 µM) |  | 100 µg/mL (≈ 480 µM) |  |
| CCCCCCC1CC(=O)c2ccc(O)cc2O1 (centres undefined) | 50 µg/mL (≈ 201 µM) |  | > 200 µg/mL |  | > 200 µg/mL | > 200 µg/mL | > 200 µg/mL | > 200 µg/mL | 3.13 µg/mL (≈ 12.6 µM) |  | > 200 µg/mL |  |
| CCCCCCC1CC(=O)c2c(OCOC)cc(OCOC)cc2O1 (centres undefined) | 50 µg/mL (≈ 142 µM) |  | > 200 µg/mL |  | > 200 µg/mL | > 200 µg/mL | > 200 µg/mL | > 200 µg/mL | 6.25 µg/mL (≈ 17.7 µM) |  | > 200 µg/mL |  |
| O=C1CC2(CCCC2)Oc2cc(O)ccc21 | 200 µg/mL (≈ 916 µM) |  | > 200 µg/mL |  | > 200 µg/mL | > 200 µg/mL | > 200 µg/mL | > 200 µg/mL | 100 µg/mL (≈ 458 µM) |  | > 200 µg/mL |  |
| CCCC1C/C(=N\O)c2c(O)cc(O)cc2O1 (centres undefined) | 100 µg/mL (≈ 421 µM) |  | > 200 µg/mL |  | 100 µg/mL (≈ 421 µM) | > 200 µg/mL | 50 µg/mL (≈ 211 µM) | > 200 µg/mL | 25 µg/mL (≈ 105 µM) |  | 100 µg/mL (≈ 421 µM) |  |
| CCCCCCCCCC1CC(=O)c2c(OCOC)cc(OCOC)cc2O1 (centres undefined) | 100 µg/mL (≈ 253 µM) |  | > 200 µg/mL |  | > 200 µg/mL | > 200 µg/mL | > 200 µg/mL | > 200 µg/mL | > 200 µg/mL |  | > 200 µg/mL |  |
| CCCCCCCCCC1CC(=O)c2c(O)cc(O)cc2O1 (centres undefined) | 100 µg/mL (≈ 326 µM) | 2.8 | > 200 µg/mL | > 200 µg/mL | 100 µg/mL (≈ 326 µM) | > 200 µg/mL | 3.13 µg/mL (≈ 10.2 µM) | > 200 µg/mL | 12.5 µg/mL (≈ 40.8 µM) | 8.6 µg/mL (≈ 28.1 µM) | 100 µg/mL (≈ 326 µM) |  |
